The source of these data is ChEMBL document CHEMBL1129647, “Targeting delavirdine/atevirdine resistant HIV-1: identification of (alkylamino)piperidine-containing bis(heteroaryl)piperazines as broad spectrum HIV-1 reverse transcriptase inhibitors” (J Med Chem, 1996).

The target of series [1] is Human immunodeficiency virus type 1 reverse transcriptase (Human immunodeficiency virus 1, UniProt Q72547, P236L).
The target in series [2] is Human immunodeficiency virus type 1 reverse transcriptase (Human immunodeficiency virus 1, UniProt Q72547).
In series [3] the target is Human immunodeficiency virus type 1 reverse transcriptase (Human immunodeficiency virus 1, UniProt Q72547, Y181C).
Series [4] has as its system Human immunodeficiency virus 1. As to the kind of experiment: Concentration required to inhibit P24 production by 90% against U-90,152 of HIV-1 MF (P236L). The class given is functional.
The test system of series [5] is Human immunodeficiency virus 1. As to the kind of experiment: Concentration required to inhibit P24 production by 90% against L-697661 of HIV-1 IIIB (Y181C). Type of series: functional.
The test system of series [6] is Human immunodeficiency virus 1. In words: Concentration required to inhibit P24 production by 90% against U-90,152 of HIV-1 IIIB (L100I, M230L). The class given is functional.
A short description of series [7]: Bioavailability (dose 15 mg/kg i.v. and 30 mg/kg p.o.). The class given is ADME, organism-based. The following applies: rat, in vivo, po. A digest of the protocol:
(§1)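 Male Sprague-Dawley rats, fasted, dosed iv and po in a crossover design with a 1 week washout between treatments (N = 3). Compound was given as a solution in propylene glycol/water (80/20, v/v) acidified with a molar excess of methanesulfonic acid. Values are the iv clearance and the absolute oral bioavailability.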

Series [8] is described as follows: Clearance at an iv dose of 15 mg/Kg and po dose of 30 mg/Kg. Type of series: ADME, organism-based. To be noted: rat, in vivo. In a few lines:
as §1

A word on the IC50: it is the concentration that gives 50% inhibition. Higher therefore signals lower potency. For `CC(C)Nc1ccc(Cl)nc1N(C)C1CCN(C(=O)c2cc3cc(NS(C)(=O)=O)ccc3[nH]2)CC1`, the IC50 is 1700 nM in series [1], 360 nM in series [2] and 2130 nM in series [3].
One may read the IC90 as the concentration needed for an effect of 90%. As for `CN(c1ncccc1NC1CC1)C1CCN(C(=O)c2cc3cc(NS(C)(=O)=O)ccc3[nH]2)CC1`, the results for the IC50 in series [1], in series [2] and in series [3] were 210 nM, 90 nM and 280 nM, respectively. Further, the 90% effect concentration (IC90) is greater than 10000 nM in series [4] and 4400 nM in series [5].
For `CCNc1cccnc1N(CC)C1CCN(C(=O)c2cc3cc(NS(=O)(=O)C(C)C)ccc3[nH]2)CC1`, the IC50 came to 330 nM in series [1], 450 nM in series [2] and 660 nM in series [3].
For the molecule `CCC(C)(C)Nc1cccnc1N(C)C1CCN(C(=O)c2cc3cc(NS(C)(=O)=O)ccc3[nH]2)CC1`, the IC50 came out at 3330 nM in series [1], 350 nM in series [2] and 530 nM in series [3].
With `CCNc1cccnc1N(CC)C1CCN(C(=O)c2cc3cc(NS(=O)(=O)N4CCN(C)CC4)ccc3[nH]2)CC1`, the figures for the IC50 in series [1], in series [2] and in series [3] were 440 nM, 240 nM and 1110 nM, respectively.
Regarding `CN(c1ncccc1NC1(C)CC1)C1CCN(C(=O)c2cc3cc(NS(C)(=O)=O)ccc3[nH]2)CC1`, the IC50 in series [1] was 1450 nM; in series [2] it was 160 nM; in series [3], 370 nM. Besides, the IC90 in series [4] is greater than 300 nM; in series [5], 2300 nM.
With `CCCN(c1ncccc1NC(C)(C)C)C1CCN(C(=O)c2cc3cc(NS(C)(=O)=O)ccc3[nH]2)CC1`, the half-inhibitory concentration (IC50) in series [1] was 1450 nM; in series [2], 480 nM; in series [3] it was 2480 nM. In addition, the figures for the IC90 in series [4], in series [5] and in series [6] were 320 nM, 30 nM and 110 nM, respectively.
A word on the bioavailability: it is dose-corrected exposure relative to a reference, in per cent. Low values mean poor availability, high ones good availability. For the molecule `CCN(c1ncccc1NC(C)(C)C)C1CCN(C(=O)c2cc3cc(NC(=O)N4CCN(C)CC4)ccc3[nH]2)CC1`, the IC50 in series [1] amounted to 370 nM; in series [2] it was 220 nM; in series [3], 610 nM. Further, the IC90 in series [4] amounted to 160 nM; in series [5], 50 nM; in series [6], 160 nM. For the same molecule, in series [7], the bioavailability was found to be 35.1%. Besides, in series [8], the clearance was found to be 61 mL/min/kg.
Regarding `CCCN(c1ncccc1NCC)C1CCN(C(=O)c2cc3cc(NS(C)(=O)=O)ccc3[nH]2)CC1`, the values for the IC50 in series [1], in series [2] and in series [3] were 520 nM, 150 nM and 950 nM, respectively.
With `CCN(c1ncccc1NC(C)(C)C)C1CCN(C(=O)c2cc3cc(NS(=O)(=O)N4CCN(C)CC4)ccc3[nH]2)CC1`, the IC50 in series [1] was 1250 nM; in series [2], 790 nM; in series [3], 1830 nM. The IC90 in series [4] was 340 nM; in series [5] it was less than 30 nM; in series [6], 140 nM. Moreover, in series [7], the bioavailability was determined as 32%. The clearance in series [8] stood at 73.7 mL/min/kg.
For `CCCNc1cccnc1N(CC)C1CCN(C(=O)c2cc3cc(NS(C)(=O)=O)ccc3[nH]2)CC1`, the IC50 was determined as 280 nM in series [1], 130 nM in series [2] and 450 nM in series [3]. The results for the 90% effect concentration (IC90) in series [4] and in series [5] were 400 nM and 140 nM, respectively.
As for `CCNc1cccnc1N(CC)C1CCN(C(=O)c2cc3cc(NS(C)(=O)=O)ccc3[nH]2)CC1`, the IC50 in series [1] is 540 nM; in series [2], 460 nM; in series [3], 880 nM. Also, the values for the IC90 in series [4], in series [5] and in series [6] were 310 nM, 180 nM and 80 nM, respectively. This molecule also showed a bioavailability in series [7] of 2.8%. Moreover, the clearance in series [8] came to 66.6 mL/min/kg.
Regarding `CCN(c1nc(F)ccc1NC(C)C)C1CCN(C(=O)c2cc3cc(NS(C)(=O)=O)ccc3[nH]2)CC1`, the IC50 in series [1] came to 540 nM; in series [2], 460 nM; in series [3], 880 nM. Also, the IC90 in series [4] worked out at 300 nM; in series [5], 140 nM; in series [6], 110 nM.
On to `CCNc1cccnc1N(CC)C1CCN(C(=O)c2cc3cc(NC(=O)N4CCN(C)CC4)ccc3[nH]2)CC1`, for which the IC50 in series [1] was determined as 240 nM; in series [2], 140 nM; in series [3], 1230 nM.
Take `CN(c1nc(F)ccc1NC(C)(C)C)C1CCN(C(=O)c2cc3cc(NS(C)(=O)=O)ccc3[nH]2)CC1`: the IC50 in series [1] amounted to 1900 nM; in series [2], 530 nM; in series [3], 720 nM. Besides, the results for the IC90 in series [4], in series [5] and in series [6] were 2600 nM, 440 nM and 1600 nM, respectively.
With `CCN(c1ncccc1NC(C)C)C1CCN(C(=O)c2cc3cc(NS(C)(=O)=O)ccc3[nH]2)CC1`, the values for the IC50 in series [1], in series [2] and in series [3] were 200 nM, 250 nM and 400 nM, respectively.
As for `CCN(c1nc(F)ccc1NC(C)(C)C)C1CCN(C(=O)c2cc3cc(NS(=O)(=O)N4CCN(C)CC4)ccc3[nH]2)CC1`, the results for the concentration for half-maximal inhibition (IC50) in series [1], in series [2] and in series [3] were 1090 nM, 830 nM and 2070 nM, respectively. For the same molecule, the 90% effect concentration (IC90) amounted to 290 nM in series [4], 150 nM in series [5] and 290 nM in series [6]. The same molecule had a bioavailability in series [7] of 54%. For the same molecule, in series [8], the clearance is 61 mL/min/kg.
As to `CC(C)Nc1cccnc1N(C)C1CCN(C(=O)c2cc3ccc(CO)cc3[nH]2)CC1`, the results for the IC50 in series [1], in series [2] and in series [3] were 370 nM, 170 nM and 490 nM, respectively.
For the molecule `CCN(c1ncccc1NC(C)C)C1CCN(C(=O)c2cc3cc(NS(=O)(=O)N4CCN(C)CC4)ccc3[nH]2)CC1`, the IC50 in series [1] came out at 570 nM; in series [2], 380 nM; in series [3], 770 nM. Besides, the IC90 in series [4] turned out to be 300 nM; in series [5] it was 170 nM. The molecule further yielded a bioavailability in series [7] of 8%. Moreover, in series [8], the clearance stood at 89 mL/min/kg.
Regarding `CCCN(c1ncccc1NC(C)C)C1CCN(C(=O)c2cc3cc(NC(=O)N4CCN(C)CC4)ccc3[nH]2)CC1`, the IC50 in series [1] stood at 400 nM; in series [2], 190 nM; in series [3], 860 nM.
Consider `CC(C)Nc1cccnc1N(C)C1CCN(C(=O)c2cc3ccc(OCCOCCOCCO)cc3[nH]2)CC1`, for which the IC50 came out at 410 nM in series [1], 300 nM in series [2] and 770 nM in series [3].
For the molecule `CN(c1ncccc1NCC1CC1)C1CCN(C(=O)c2cc3cc(NS(C)(=O)=O)ccc3[nH]2)CC1`, the IC50 was 14600 nM in series [1], 520 nM in series [2] and 2910 nM in series [3].
As for `CCNc1cccnc1N(CC)C1CCN(C(=O)c2cc3cc(NS(=O)(=O)CC)ccc3[nH]2)CC1`, the IC50 in series [1] was found to be 260 nM; in series [2], 400 nM; in series [3], 480 nM.
With `CCNc1cccnc1N(C(C)C)C1CCN(C(=O)c2cc3cc(NS(C)(=O)=O)ccc3[nH]2)CC1`, the figures for the IC50 in series [1], in series [2] and in series [3] were 2600 nM, 380 nM and 3600 nM, respectively.
As to `CCCN(c1ncccc1NC(C)C)C1CCN(C(=O)c2cc3cc(NS(C)(=O)=O)ccc3[nH]2)CC1`, the IC50 in series [1] amounted to 240 nM; in series [2], 240 nM; in series [3], 610 nM. For the same molecule, the IC90 amounted to 220 nM in series [4] and 60 nM in series [5].
For the molecule `CC(C)Nc1cccnc1N(C1CC1)C1CCN(C(=O)c2cc3ccccc3[nH]2)CC1`, the figures for the half-inhibitory concentration (IC50) in series [1], in series [2] and in series [3] were 590 nM, 700 nM and 2310 nM, respectively.
Take `CCc1cc(NCc2nc3c(Cl)ccc(Cl)c3o2)c(O)nc1C` [L-697661]: the values for the IC50 in series [1], in series [2] and in series [3] were 110 nM, 800 nM and greater than 60000 nM, respectively. Moreover, the IC90 was 430 nM in series [4], greater than 10000 nM in series [5] and 4000 nM in series [6].
